Results published in ChEMBL document CHEMBL3046321, “Preparation of achiral and chiral (E)-enaminopyran-2,4-diones and their phytotoxic activity” (2009).

Key:
Urochloa decumbens [1] = experiment: Phytotoxicity against Urochloa decumbens seeds assessed as inhibition of aerial parts development at 5x10'-5 mol/kg measured at 21 days after seed sowing by green house trials; type: functional
Cucumis sativus [2] = experiment: Phytotoxic activity against Cucumis sativus (cucumber)seeds assessed as inhibition of radicle growth at 10^-4 mol/l at 25 degC after 72 hr by filter-paper based radicle elongation assay; type: functional
How it was run: (§1)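 Test compounds suspended and sonicated 5 min. Aliquots of 4 mL wetted two sheets of filter paper in glass Petri dishes, with 20 seeds per dish. Tested at 10⁻⁴ and 10⁻³ mol L⁻¹. Incubated 72 h at 25 °C under fluorescent light. Radicle length measured and germination recorded (radicle ≥1 mm). Completely randomized design, five replications. Results as % radicle growth inhibition vs untreated controls; Tukey's test, P 0.05.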

Sorghum bicolor [3] = experiment: Phytotoxic activity against Sorghum bicolor seeds assessed as inhibition of radicle growth at 10^-3 mol/l at 25 degC after 72 hr by filter-paper based radicle elongation assay; type: functional; how it was run: as §1
Urochloa decumbens [4] = experiment: Phytotoxicity against Urochloa decumbens seeds assessed as inhibition of root biomass development at 5x10'-5 mol/kg measured at 21 days after seed sowing by green house trials; type: functional
Ipomoea grandifolia [5] = experiment: Phytotoxicity against Ipomoea grandifolia seeds assessed as inhibition of root biomass development at […] measured at 21 days after seed sowing by green house trials
Urochloa decumbens [6] = experiment: Stimulation of root biomass development in Urochloa decumbens pregerminated seeds at 5x10'-4 mol/l at 28 degC after 24 to 48 hr by sand based radicle elongation assay; type: functional
Ipomoea grandifolia [7] = experiment: Phytotoxicity against Ipomoea grandifolia pre-germinated seeds assessed as inhibition of aerial parts development at 5x10'-4 mol/l at 28 degC after 24 to 48 hr by sand based radicle elongation assay; type: functional
Cucumis sativus [8] = experiment: Phytotoxic activity against Cucumis sativus (cucumber)seeds assessed as inhibition of radicle growth at 10^-3 mol/l at 25 degC after 72 hr by filter-paper based radicle elongation assay; type: functional; how it was run: as §1
Urochloa decumbens [9] = experiment: Stimulation of aerial parts development in Urochloa decumbens pregerminated seeds at 5x10'-4 mol/l at 28 degC after 24 to 48 hr by sand based radicle elongation assay; type: functional
Sorghum bicolor [10] = experiment: Phytotoxic activity against Sorghum bicolor seeds assessed as inhibition of radicle growth at 10^-4 mol/l at 25 degC after 72 hr by filter-paper based radicle elongation assay; type: functional; how it was run: as §1
Ipomoea grandifolia [11] = experiment: Phytotoxicity against Ipomoea grandifolia pre-germinated seeds assessed as inhibition of root biomass development at 5x10'-4 mol/l at 28 degC after 24 to 48 hr by sand based radicle elongation assay; type: functional
Ipomoea grandifolia [12] = experiment: Phytotoxicity against Ipomoea grandifolia seeds assessed as inhibition of aerial parts development at 5x10'-5 mol/kg measured at 21 days after seed sowing by green house trials; type: functional
Urochloa decumbens [13] = experiment: Phytotoxicity against Urochloa decumbens pregerminated seeds assessed as inhibition of root biomass development at 5x10'-4 mol/l at 28 degC after 24 to 48 hr by sand based radicle elongation assay; type: functional
Urochloa decumbens [14] = experiment: Phytotoxicity against Urochloa decumbens pregerminated seeds assessed as inhibition of aerial parts development at 5x10'-4 mol/l at 28 degC after 24 to 48 hr by sand based radicle elongation assay; type: functional

## COC(=O)[C@@H](N/C(C)=C1\C(=O)C=C(C)OC1=O)C(C)C
Urochloa decumbens [1]
  inhibition (INH): -47.4%
Cucumis sativus [2]
  inhibition at 100 µM: -6.4%
Sorghum bicolor [3]
  inhibition at 1000 µM: 70.5%
Urochloa decumbens [4]
  inhibition (INH): -45.7%
Ipomoea grandifolia [5]
  inhibition (INH): 65.3%
Urochloa decumbens [6]
  Activity: 46%
Ipomoea grandifolia [7]
  inhibition at 500 µM: 68%
Cucumis sativus [8]
  inhibition at 1000 µM: 80.8%
Urochloa decumbens [9]
  Activity: 46%
Sorghum bicolor [10]
  inhibition at 100 µM: 17.2%
Ipomoea grandifolia [11]
  inhibition at 500 µM: 65%
Ipomoea grandifolia [12]
  inhibition (INH): 67.7%

## COC(=O)[C@H](C)N/C(C)=C1\C(=O)C=C(C)OC1=O
Urochloa decumbens [1]
  inhibition (INH): 33.3%
Cucumis sativus [2]
  inhibition at 100 µM: -0.3%
Urochloa decumbens [13]
  inhibition at 500 µM: 46%
Sorghum bicolor [3]
  inhibition at 1000 µM: 71.7%
Urochloa decumbens [4]
  inhibition (INH): 43.4%
Ipomoea grandifolia [5]
  inhibition (INH): 61.7%
Ipomoea grandifolia [7]
  inhibition at 500 µM: 57%
Cucumis sativus [8]
  inhibition at 1000 µM: 76.3%
Sorghum bicolor [10]
  inhibition at 100 µM: 21.6%
Ipomoea grandifolia [11]
  inhibition at 500 µM: 62%
Urochloa decumbens [14]
  inhibition at 500 µM: 33%
Ipomoea grandifolia [12]
  inhibition (INH): 56.9%

## COC(=O)[C@H](Cc1ccccc1)N/C(C)=C1\C(=O)C=C(C)OC1=O
Cucumis sativus [2]
  inhibition at 100 µM: 2.1%
Sorghum bicolor [3]
  inhibition at 1000 µM: 24.4%
Cucumis sativus [8]
  inhibition at 1000 µM: 63.1%
Sorghum bicolor [10]
  inhibition at 100 µM: -10.8%

## CC1=CC(=O)/C(=C(/C)NNc2ccc([N+](=O)[O-])cc2[N+](=O)[O-])C(=O)O1
Cucumis sativus [2]
  inhibition at 100 µM: 23.4%
Sorghum bicolor [3]
  inhibition at 1000 µM: 75.8%
Cucumis sativus [8]
  inhibition at 1000 µM: 77.6%
Sorghum bicolor [10]
  inhibition at 100 µM: 8.3%

## CCCCN/C(C)=C1\C(=O)C=C(C)OC1=O
Cucumis sativus [2]
  inhibition at 100 µM: -10.4%
Sorghum bicolor [3]
  inhibition at 1000 µM: 79.7%
Cucumis sativus [8]
  inhibition at 1000 µM: 44%
Sorghum bicolor [10]
  inhibition at 100 µM: 48.3%

## CC1=CC(=O)/C(=C(/C)NNc2ccccc2)C(=O)O1
Cucumis sativus [2]
  inhibition at 100 µM: 29.5%
Sorghum bicolor [3]
  inhibition at 1000 µM: 27.2%
Cucumis sativus [8]
  inhibition at 1000 µM: 19.2%
Sorghum bicolor [10]
  inhibition at 100 µM: -26.5%

## COc1ccc(N/C(C)=C2\C(=O)C=C(C)OC2=O)cc1
Cucumis sativus [2]
  inhibition at 100 µM: 1.4%
Sorghum bicolor [3]
  inhibition at 1000 µM: 48.2%
Cucumis sativus [8]
  inhibition at 1000 µM: 33.4%
Sorghum bicolor [10]
  inhibition at 100 µM: 28.4%

## COC(=O)CN/C(C)=C1\C(=O)C=C(C)OC1=O
Urochloa decumbens [1]
  inhibition (INH): 33.3%
Cucumis sativus [2]
  inhibition at 100 µM: -15.3%
Urochloa decumbens [13]
  inhibition at 500 µM: 44%
Sorghum bicolor [3]
  inhibition at 1000 µM: 59.3%
Urochloa decumbens [4]
  inhibition (INH): 43.3%
Ipomoea grandifolia [5]
  inhibition (INH): 34.3%
Ipomoea grandifolia [7]
  inhibition at 500 µM: 42%
Cucumis sativus [8]
  inhibition at 1000 µM: 69.1%
Sorghum bicolor [10]
  inhibition at 100 µM: 7%
Ipomoea grandifolia [11]
  inhibition at 500 µM: 34%
Urochloa decumbens [14]
  inhibition at 500 µM: 33%
Ipomoea grandifolia [12]
  inhibition (INH): 41.7%

## CC1=CC(=O)/C(=C(/C)Nc2cc(Cl)c([N+](=O)[O-])cc2O)C(=O)O1
Urochloa decumbens [1]
  inhibition (INH): -20.3%
Cucumis sativus [2]
  inhibition at 100 µM: 21.8%
Sorghum bicolor [3]
  inhibition at 1000 µM: 64.4%
Urochloa decumbens [4]
  inhibition (INH): -24%
Ipomoea grandifolia [5]
  inhibition (INH): 32%
Urochloa decumbens [6]
  Activity: 24%
Cucumis sativus [8]
  inhibition at 1000 µM: 81.4%
Urochloa decumbens [9]
  Activity: 20%
Sorghum bicolor [10]
  inhibition at 100 µM: 4.3%
Ipomoea grandifolia [12]
  inhibition (INH): 43.7%

## CC1=CC(=O)/C(=C(/C)Nc2cc([N+](=O)[O-])ccc2O)C(=O)O1
Urochloa decumbens [1]
  inhibition (INH): 15%
Cucumis sativus [2]
  inhibition at 100 µM: -12.4%
Urochloa decumbens [13]
  inhibition at 500 µM: 15%
Sorghum bicolor [3]
  inhibition at 1000 µM: 55.6%
Urochloa decumbens [4]
  inhibition (INH): 15.3%
Ipomoea grandifolia [5]
  inhibition (INH): 79.9%
Ipomoea grandifolia [7]
  inhibition at 500 µM: 76%
Cucumis sativus [8]
  inhibition at 1000 µM: 58.1%
Sorghum bicolor [10]
  inhibition at 100 µM: 3.9%
Ipomoea grandifolia [11]
  inhibition at 500 µM: 81%
Urochloa decumbens [14]
  inhibition at 500 µM: 15%
Ipomoea grandifolia [12]
  inhibition (INH): 78.9%

## CC1=CC(=O)/C(=C(/C)Nc2ccccc2Cl)C(=O)O1
Cucumis sativus [2]
  inhibition at 100 µM: 54.5%
Sorghum bicolor [3]
  inhibition at 1000 µM: 85.2%
Cucumis sativus [8]
  inhibition at 1000 µM: 88.3%
Sorghum bicolor [10]
  inhibition at 100 µM: 32.9%

## CC1=CC(=O)/C(=C(/C)Nc2ccccc2O)C(=O)O1
Cucumis sativus [2]
  inhibition at 100 µM: 7.8%
Sorghum bicolor [3]
  inhibition at 1000 µM: 73.7%
Cucumis sativus [8]
  inhibition at 1000 µM: 69.3%
Sorghum bicolor [10]
  inhibition at 100 µM: 39.9%

## CC1=CC(=O)/C(=C(/C)Nc2ccccc2)C(=O)O1
Cucumis sativus [2]
  inhibition at 100 µM: -10.4%
Sorghum bicolor [3]
  inhibition at 1000 µM: 62%
Cucumis sativus [8]
  inhibition at 1000 µM: 81.1%
Sorghum bicolor [10]
  inhibition at 100 µM: 7.2%

## CCCN/C(C)=C1\C(=O)C=C(C)OC1=O
Cucumis sativus [2]
  inhibition at 100 µM: -15.7%
Sorghum bicolor [3]
  inhibition at 1000 µM: 75.4%
Cucumis sativus [8]
  inhibition at 1000 µM: 46.2%
Sorghum bicolor [10]
  inhibition at 100 µM: 19.9%

## CC[C@H](C)N/C(C)=C1\C(=O)C=C(C)OC1=O
Urochloa decumbens [1]
  inhibition (INH): 70.8%
Cucumis sativus [2]
  inhibition at 100 µM: 15%
Urochloa decumbens [13]
  inhibition at 500 µM: 66%
Sorghum bicolor [3]
  inhibition at 1000 µM: 79.3%
Urochloa decumbens [4]
  inhibition (INH): 65.5%
Ipomoea grandifolia [5]
  inhibition (INH): 83%
Ipomoea grandifolia [7]
  inhibition at 500 µM: 84%
Cucumis sativus [8]
  inhibition at 1000 µM: 87.5%
Sorghum bicolor [10]
  inhibition at 100 µM: 46.2%
Ipomoea grandifolia [11]
  inhibition at 500 µM: 81%
Urochloa decumbens [14]
  inhibition at 500 µM: 71%
Ipomoea grandifolia [12]
  inhibition (INH): 84.4%

## CC1=CC(=O)/C(=C(/C)NCc2ccccc2)C(=O)O1
Urochloa decumbens [1]
  inhibition (INH): 22.8%
Cucumis sativus [2]
  inhibition at 100 µM: 20.1%
Sorghum bicolor [3]
  inhibition at 1000 µM: 70.8%
Urochloa decumbens [4]
  inhibition (INH): 39.3%
Ipomoea grandifolia [5]
  inhibition (INH): 79.6%
Ipomoea grandifolia [7]
  inhibition at 500 µM: 84%
Cucumis sativus [8]
  inhibition at 1000 µM: 65.5%
Sorghum bicolor [10]
  inhibition at 100 µM: 45%
Ipomoea grandifolia [11]
  inhibition at 500 µM: 81%
Ipomoea grandifolia [12]
  inhibition (INH): 85.9%

## CC(=O)C1C(=O)C=C(C)OC1=O (stereo not drawn) [DEHYDROACETIC ACID]
Urochloa decumbens [1]
  inhibition (INH): -41.2%
Cucumis sativus [2]
  inhibition at 100 µM: 36.7%
Urochloa decumbens [13]
  inhibition at 500 µM: 41%
Sorghum bicolor [3]
  inhibition at 1000 µM: 82.7%
Urochloa decumbens [4]
  inhibition (INH): -67.7%
Ipomoea grandifolia [5]
  inhibition (INH): 40.7%
Urochloa decumbens [6]
  Activity: 68%
Cucumis sativus [8]
  inhibition at 1000 µM: 87.6%
Urochloa decumbens [9]
  Activity: 41%
Sorghum bicolor [10]
  inhibition at 100 µM: 34.6%
Urochloa decumbens [14]
  inhibition at 500 µM: 8%
Ipomoea grandifolia [12]
  inhibition (INH): 7.6%
